Sampled rows, rich in hits. Any-hit rate of the full collection: about 2.9%.
INS-1E GSIS act: primary screen for activators of insulin secretion dependent on glucose, INS-1E cells, GLuc reporter luminescence; INS-1E GLuc reporter insulin secretion, 2-3 h; activation, % at 16.6 µM; actives 0.61% (n = 370,000); AID 743287;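 active means lowest replicate activation of at least 40%, so every replicate reaches that level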;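 further: 0% = median of neutral control wells and 100% = median of IBMX positive control wells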
CDK5 inh: inhibitors of human CDK5/p35 kinase | inhibition, % at 10 µM | Recombinant CDK5/p35, ADP-Glo luminescence, 60 min | actives 0.01% (n = 330,000);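 active means highest replicate inhibition of at least 50% and at least 75% of replicates reaching 50%; inconclusive means only one of the two criteria met; inactive means both criteria failed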;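 further: plate controls were DMSO neutral control for no effect and GW8510 at 10 µM for full effect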
Target sequence (Q00535 whole entry, looked up): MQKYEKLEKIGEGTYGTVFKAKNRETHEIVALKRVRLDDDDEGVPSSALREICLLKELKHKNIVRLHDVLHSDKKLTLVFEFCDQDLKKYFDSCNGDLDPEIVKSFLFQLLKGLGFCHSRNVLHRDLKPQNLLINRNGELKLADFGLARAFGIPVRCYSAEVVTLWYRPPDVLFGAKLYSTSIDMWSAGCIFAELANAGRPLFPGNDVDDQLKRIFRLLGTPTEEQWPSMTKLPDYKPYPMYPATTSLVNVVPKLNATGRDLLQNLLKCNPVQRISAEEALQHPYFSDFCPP
Target sequence (Q15078 whole entry, looked up): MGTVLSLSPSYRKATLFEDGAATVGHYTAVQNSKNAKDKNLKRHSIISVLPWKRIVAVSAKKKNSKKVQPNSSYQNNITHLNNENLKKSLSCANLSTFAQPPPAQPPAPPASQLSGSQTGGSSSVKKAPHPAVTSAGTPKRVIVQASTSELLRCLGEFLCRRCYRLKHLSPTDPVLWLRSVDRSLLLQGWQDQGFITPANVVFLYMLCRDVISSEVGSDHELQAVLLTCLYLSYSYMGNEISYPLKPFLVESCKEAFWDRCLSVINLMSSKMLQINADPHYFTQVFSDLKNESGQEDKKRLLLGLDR
Env fusion inh: blocks HIV Env-driven cell-cell fusion | HeLa-JRFL Env/CEM21 cell fusion, luciferase | actives 1.1% (n = 360,000) | inhibition, % at 12.3 µM;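 active means mean replicate inhibition score of at least 50 and every replicate individually at or above 50; inconclusive means only one of the two criteria met; inactive means mean below 50 and not all replicates reaching 50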;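 further: 0% = plate neutral controls and 100% = maraviroc near 300 nM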
Cneo AK release: Cryptococcus neoformans lysis via adenylate kinase release. C. neoformans lysis, adenylate kinase release luminescence, 4 h; normalised: neutral wells 0, clomiphene wells 100. lysis activity, % at 15 µM. actives 0.2% (n = 360,000);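 active means mean lysis activity across replicates of at least 80%, whatever share of replicates individually reach that level; inactive means mean lysis activity below 80%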
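Assay system: C. neoformans cells. Amount: yeast cell density of 5 × 10^6 cells/mL. Technique: AK luminescence. Buffer or medium: YPD. Times: static 4 h at 37 °C with compound, 1 h detection. Dosing: single-point compound dose. Read-out: lysis from increased AK signal.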
PAX8 reporter: lowers PAX8-driven luciferase in RMG-I cells; RMG-I TPO-luciferase reporter, SteadyGlo, 24 h; inhibition, % at 12.6 µM; actives 1.2% (n = 360,000);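 active means mean replicate inhibition at least 60% with every replicate also reaching 60%; inconclusive means only one of the two criteria is met; inactive means mean below 60% and not all replicates reaching 60%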;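 further: luciferase light reporting Pax8 driven TPO promoter activity; plate controls were median of neutral control wells for no effect and mitoxantrone controls for full effect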
dFosB activator: mouse delta FosB homodimer activation. P13346. activation, % at 25 µM. purified delta FosB, TAMRA-CDK5 oligo fluorescence polarization; percent of positive-control signal above neutral wells. actives 0.99% (n = 340,000);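 active means mean activation above about 17%, with every replicate also reaching it, limit read from the data, passing the limit was not always enough; inconclusive means only one of the two conditions met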
Numbers without * were called inactive; ? = inconclusive; . = no result given; [ ] = dose if it differs, or a comment.

SMILES | INS-1E GSIS act | CDK5 inh | Env fusion inh | Cneo AK release | PAX8 reporter | dFosB activator
Cc1noc(C)c1NC(=O)Nc1ccc2c(c1)C(=O)N([C@@H](C)CO)C[C@H](C)[C@@H](CN(C)S(=O)(=O)c1c(C)noc1C)OCCCC[C@H](C)O2 | 0 | . | 14[16.7 µM] | 58 | -16 | .
CS(=O)(=O)N(Cc1ccc(Cl)cc1)c1ccc(C(=O)NCc2ccccn2)cc1 | -9 | -2 | 11 | -2 | -4 | -9
COc1ccc(C2NC(C(=O)O)Cc3c2[nH]c2ccccc32)cc1CN1CCN(c2ccc(F)cc2)CC1 (configuration not stated) | -12 | 1 | -20 | -3 | 26 | 1
C[C@@H]1CN([C@H](C)CO)S(=O)(=O)c2ccc(C#Cc3ccncc3)cc2O[C@@H]1CN(C)C | 12 | . | -6[16.7 µM] | -4 | . | .
CCCCNC(=S)N/N=C/c1ccc(C#N)cc1 | 3 | 0 | 4 | 86* | 11 | -12
CC(=O)Nc1ccc(/C=N/Nc2nc3ccccc3[nH]2)cc1 | -13 | 1 | 4 | . | -94 | 11
Fc1cccc(-c2ccc([C@@H]3[C@@H]4CN(Cc5nccs5)C[C@H]3N4)cc2)c1 | 33 | . | . | . | 9 | .
Cc1cc(N/N=C/c2ccc(Cl)cc2)nc(NCc2ccccc2)n1 | -28 | 0 | 6 | . | -15 | 53*
N=c1n(CCN2CCCCC2)c2ccccc2n1CC(=O)c1cccc([N+](=O)[O-])c1 | 2 | 1 | -9 | 2 | 41 | 21*
O=C(Cc1ccncc1)N[C@H]1CC[C@@H](CCn2cc(-c3ccccc3F)nn2)O[C@@H]1CO | 10 | . | 72*[16.7 µM] | 1 | -2 | .
O=C(Nc1nc2c(s1)COc1ccccc1-2)c1cccs1 | -25 | 2 | -116 | 1 | 8 | -4
C/C=C/c1ccc2c(c1)O[C@H](CN(C)Cc1cccnc1)[C@H](C)CN([C@@H](C)CO)S2(=O)=O | 12 | . | -9[16.7 µM] | 46 | . | .
C[C@H]1CN([C@@H](C)CO)S(=O)(=O)c2ccc(C#CC3CCCC3)cc2O[C@@H]1CN(C)C(=O)Nc1cc(F)ccc1F | -29 | . | -33[16.7 µM] | -2 | 39 | .
Cc1c(/C=N/Nc2nc3ccccc3[nH]2)c2ccccc2n1C | . | 1 | -172 | 5 | 36 | 78*
CCOC1=C2[C@H](c3ccc(C)cc3)N(S(=O)(=O)c3ccc(C)cc3)C[C@H]2n2c(=O)n(-c3ccccc3)c(=O)n2C1 | 52* | . | 8 | 1 | -4 | .
C[C@H]1CN([C@@H](C)CO)C(=O)Cc2cc(NS(=O)(=O)c3ccc(Cl)cc3)ccc2O[C@H]1CN(C)CC1CCCCC1 | . | . | 12[16.7 µM] | 3 | 33 | .
O=C(Nc1cc(Cl)cc(Cl)c1)C(c1ccccc1)N1CCCCC1 (configuration not stated) | . | -1 | 75* | . | -11 | 0
COc1ccc(NC(=O)Nc2ccc3c(c2)C(=O)N([C@@H](C)CO)C[C@H](C)[C@H](CN(C)C(=O)c2ccccc2)OCCCC[C@H](C)O3)cc1 | -16 | . | 56*[16.7 µM] | 54 | 10 | .
CC(=O)Nc1ccc2nc(NC(=O)COc3ccccc3C)sc2c1 | 8 | -1 | 4 | 12 | -20 | 20*
COc1ccc(NC(=O)c2cc(-c3cc(OC)c(OC)c(OC)c3)nc3ccccc23)cc1OC | 17 | 0 | -2 | 1 | 35 | -9
O=c1[nH]c2c(cnn2-c2ccc(Cl)cc2)c(=O)n1-c1cccc(Cl)c1 | 10 | 0 | 62* | . | 14 | 6
C[C@@H]1CN([C@H](C)CO)C(=O)c2cc(NC(=O)Nc3ccccc3)ccc2O[C@H]1CN(C)C | -4 | . | 4[16.7 µM] | 0 | 4 | .
CCc1cccc(CC)c1NC(=O)C(NS(=O)(=O)c1cccs1)c1ccccc1 (configuration not stated) | 2 | 0 | -7 | -2 | -28 | 3
Cc1ccc(S(=O)(=O)N2CCN(C(=O)CNC(=O)c3ccc(Br)o3)CC2)cc1 | -2 | 0 | 64* | . | 12 | -7
CN1CCN(c2ccc(S(=O)(=O)N3CCCCC3)cc2NC(=O)/C=C/c2ccc(Cl)c([N+](=O)[O-])c2)CC1 | -56 | -1 | -3 | 0 | 88* | 52*
SMILES | INS-1E GSIS act | CDK5 inh | Env fusion inh | Cneo AK release | PAX8 reporter | dFosB activator
CCOC(=O)Cn1c(=NC(=O)CSC(C)=O)sc2cc(OC)ccc21 | . | 0 | . | 0 | . | -4
C[C@@H]1CCCCO[C@@H](CN(C)C(=O)NC2CCCCC2)[C@@H](C)CN([C@@H](C)CO)C(=O)c2cc(NC(=O)Nc3ccc(C(F)(F)F)cc3)ccc2O1 | 0 | . | -5[16.7 µM] | 6 | 74* | .
COc1cc(OC)c(-c2c3cc(O)c(=O)cc-3oc3cc(O)c(O)cc23)cc1OC | -22 | 6 | . | . | 4 | 22*
Cc1cc2[nH]c3c(c[n+](C)c4ccccc34)c2cc1C | -22 | -1 | -209 | . | 111* | -86
Cc1noc(C)c1S(=O)(=O)N(C)C[C@H]1OCCCC[C@H](C)Oc2ccc(NS(=O)(=O)c3ccc(Cl)cc3)cc2C(=O)N([C@H](C)CO)C[C@@H]1C | -16 | . | 11[16.7 µM] | 3 | 70* | .
COc1ccc(C(=O)c2cnc[nH]2)cc1OC | 70* | 2 | 3 | 1 | 0 | 2
CCN(Cc1ccccc1)S(=O)(=O)c1ccccc1Br | 41* | 3 | 6 | 6 | 12 | -2
COC(=O)C[C@H]1CC[C@@H]2[C@H](COc3ccc(NS(=O)(=O)c4ccc(C)cc4)cc3C(=O)N2C)O1 | -11 | . | -9[16.7 µM] | -2 | 7 | .
CN(C)CC(=O)Nc1ccc2c(c1)[C@H]1C[C@H](CC(=O)NCc3cccc(F)c3)O[C@@H](CO)[C@H]1O2 | 0 | . | 64*[16.7 µM] | -4 | -9 | .
COc1cccc(S(=O)(=O)N[C@@H]2CC[C@@H](CCN)O[C@@H]2CO)c1 | 22 | . | 18[16.7 µM] | 6 | 2 | .
CC(C)(C)c1cc(=O)n2[nH]c(N)nc2n1 | 10 | -3 | 6 | . | 22 | -6
CC(C)NC(=O)Nc1cccc2c1O[C@H](CN(C)C)[C@@H](C)CN([C@@H](C)CO)C2=O | 11 | . | -12[16.7 µM] | 0 | -10 | .
COc1cccc(S(=O)(=O)N[C@@H]2CC[C@@H](CC(=O)NC3CCC3)O[C@H]2CO)c1 | 0 | . | 42[16.7 µM] | -1 | -8 | .
COc1ccc(CCNC(=O)CSc2ccccc2)cc1OC | 73* | 0 | 16 | . | 7 | -1
CCN1CCN(Cc2ccc(NC(=O)c3cc(NC(=O)C(=O)c4c[nH]c5ccccc45)cc(OC)c3)cc2C(F)(F)F)CC1 | 3 | 1 | -11 | 0 | 95* | -7

Compound activity deposited in PubChem BioAssay by Broad Institute.
